Data published in ChEMBL document CHEMBL1157985, “Antiplasmodial and cytotoxic activity of natural bisbenzylisoquinoline alkaloids” (J Nat Prod, 1999).

Legend:
[1] = tested on: KB; assay: Cytotoxicity against human KB cells after 72 hrs by SRB assay; assay type: functional; settings: read-out: ED50 (the source's name)
Summary of the method: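 KB-3 cells grown in DMEM with 10% FBS at 37 °C and 5% CO₂ to 60–70% confluence, then used 1 day after a medium change. Samples were dissolved in DMSO and serially diluted in 10% aqueous DMSO. 5×10⁴ cells were exposed for 72 h at 37 °C, then TCA-fixed, stained with 0.4% SRB and read at 515 nm. Zero-day control was subtracted and values expressed relative to solvent control; ED50 by nonlinear regression.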

[2] = tested on: Plasmodium falciparum; assay: Antiplasmodial activity against chloroquine-sensitive Plasmodium falciparum D6 infected human erythrocytes as [3H]hypoxanthine uptake after 24 hrs; assay type: functional, organism-based
Summary of the method: (§1)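 P. falciparum (D6, W2) cultured in type A+ human erythrocytes, RPMI-1640 with NaHCO3, HEPES and 10% heat-inactivated human plasma, 37 °C under 5% O2/5% CO2/90% N2. Infected red cells at 0.5-1.0% parasitemia, 1.0% hematocrit exposed to compound, duplicate seven-point series, 24 h; then 0.5 μCi [3H]hypoxanthine per well for 18 h more. Filter harvest, scintillation counting; IC50 by nonlinear regression versus zero-drug controls.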

[3] = Selectivity index, ratio of ED50 for human KB cells to IC50 for […] Plasmodium falciparum D6; assay type: functional
[4] = tested on: Plasmodium falciparum; assay: Antiplasmodial activity against chloroquine-resistant Plasmodium falciparum W2 infected human erythrocytes as [3H]hypoxanthine uptake after 24 hrs; assay type: functional, organism-based; summary of the method: as §1
[5] = Selectivity index, ratio of ED50 for human KB cells to IC50 for chloroquine-resistant Plasmodium falciparum W2; assay type: functional

Row | Structure (SMILES) | EC50 [1] [nM] | IC50 [2] [nM] | Selectivity Index [3] | IC50 [4] [nM] | Selectivity Index [5]
1 | COc1ccc2cc1Oc1ccc(cc1)C[C@H]1c3c(cc(O)c(OC)c3Oc3cc4c(cc3OC)CCN(C)[C@@H]4C2)CCN1C | 10500 | 214 | 49 | 510 | 21
2 | COc1ccc(C[C@H]2c3cc(Oc4cc(OC)c(OC)cc4C[C@H]4c5cc(O)c(OC)cc5CCN4C)c(OC)cc3CCN2C)cc1O | > 29900 | 61 | >490 | 164 | >180
3 | COc1ccc2cc1Oc1ccc(cc1)C[C@@H]1c3c(cc(OC)c(O)c3Oc3cc4c(cc3OC)CCN(C)[C@@H]4C2)CCN1C | 4110 | 64 | 64 | 192 | 21
4 | COc1cc2c(cc1O)[C@H](Cc1ccc(Oc3cc(C[C@@H]4c5cc(OC)c(OC)cc5CCN4C)ccc3OC)cc1)N(C)CC2 | > 32100 | 213 | >150 | 227 | >140
5 | COc1ccc2cc1Oc1ccc(cc1)C[C@H]1c3c(cc(OC)c(O)c3Oc3cc4c(cc3OC)CCN(C)[C@H]4C2)CCN1C | 3620 | 48 | 76 | 67 | 54
6 | COc1ccc2cc1Oc1ccc(cc1)C[C@@H]1NCCc3cc(OC)c(cc31)Oc1c(O)c(OC)cc3c1[C@@H](C2)N(C)CC3 | 2700 | 118 | 23 | 218 | 12
7 | COc1ccc2cc1Oc1ccc(cc1)C[C@H]1c3cc(c(OC)cc3CCN1C)Oc1c(OC)c(OC)cc3c1[C@H](C2)N(C)CC3 [FANCHININ] | 5800 | 288 | 20 | 257 | 22
8 | COc1ccc2cc1Oc1ccc(cc1)C[C@H]1c3c(cc4c(c3Oc3cc5c(cc3OC)CCN[C@@H]5C2)OCO4)CCN1C | 6600 | 79 | 84 | 219 | 30
9 | COc1ccc2cc1Oc1ccc(cc1)C[C@@H]1c3cc(c(OC)cc3CCN1C)Oc1c(OC)c(OC)cc3c1[C@@H](C2)N(C)CC3 [PHAEANTHINE] | 10800 | 305 | 35 | 498 | 22
10 | COc1ccc2cc1Oc1ccc(cc1)C[C@H]1c3c(cc(OC)c(O)c3Oc3cc4c(cc3OC)CCN(C)[C@@H]4C2)CCN1C [HOMOAROMOLINE] | 10400 | 173 | 60 | 474 | 22
11 | CN1CCc2cc3c4cc2[C@@H]1Cc1ccc(O)c(c1)Oc1ccc(cc1)C[C@H]1c2c(cc(O)c(c2O4)O3)CCN1C | 4900 | 90 | 55 | 259 | 19
12 | COc1ccc2cc1Oc1ccc(cc1)C[C@H]1c3cc(c(OC)cc3CCN1C)Oc1c(O)c(OC)cc3c1[C@H](C2)N(C)CC3 [FANGCHINOLINE] | 9210 | 179 | 51 | 306 | 30
13 | COc1ccc2cc1Oc1ccc(cc1)C[C@H]1c3c(cc(OC)c4c3Oc3cc5c(cc3O4)CCN(C)[C@H]5C2)CCN1C [ISOTRILOBINE] | 24000 | 388 | 62 | 788 | 30
14 | COc1cc2c3cc1Oc1c(OC)c(OC)cc4c1[C@H](Cc1ccc(cc1)Oc1cc(ccc1O)C[C@@H]3N(C)CC2)N(C)CC4 | 15000 | 42 | 350 | 67 | 220
15 | COc1ccc2cc1Oc1ccc(cc1)C[C@H]1c3c(cc(OC)c4c3Oc3cc5c(cc3O4)CCN=C5C2)CCN1C | 5000 | 554 | 11 | 464 | 11
16 | COc1ccc2cc1Oc1cc3c(cc1OC)CCN[C@@H]3Cc1ccc(cc1)Oc1c3c(cc4c1[C@@H](C2)N(C)CC4)OCO3 | 14400 | 530 | 27.1 | 676 | 21.2
17 | COc1cc2c3c(c1O)Oc1cc4c(cc1O)CCN(C)[C@H]4Cc1ccc(O)c(c1)Oc1ccc(cc1)C[C@@H]2NCC3 | 17800 | 883 | 20 | 1590 | 11
18 | COc1cc2c3cc1Oc1c(OC)c(OC)cc4c1[C@@H](Cc1ccc(O)c(c1)Oc1ccc(cc1)C[C@@H]3N(C)CC2)NCC4 | 7100 | 47 | 149 | 193 | 36
19 | COc1ccc2cc1Oc1cc3c(cc1OC)CCN(C)[C@@H]3Cc1ccc(cc1)Oc1c(O)c(OC)cc3c1[C@@H](C2)N(C)CC3 | 7700 | 128 | 60 | 387 | 20
